Laboratory results published in ChEMBL document CHEMBL3098104, “Design, synthesis and preliminary SAR studies of novel N-arylmethyl substituted piperidine-linked aniline derivatives as potent HIV-1 NNRTIs” (Bioorg Med Chem, 2014).
pEC50: −log10 of the molar value.

Assays:
[1] = test system: Human immunodeficiency virus 1; assay: Fold resistance, ratio of EC50 for HIV1 RES056 expressing K103N/Y181C mutant infected in human MT4 cells to EC50 for wild-type HIV1 3B infected in human MT4 cells; type: functional
Outline: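 MTT protection assay in MT-4 cells run in parallel against the K103N/Y181C double mutant (RES056) and wild-type IIIB. Viability read 5 days after infection. Fold resistance = EC50 against the mutant divided by EC50 against IIIB. Median of two or three parallel assays.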

[2] = Selectivity index, ratio of CC50 for human MT4 cells to EC50 for HIV1 3B infected in human MT4 cells; type: toxicity, cell-based; conditions: read-out: Ratio CC50/EC50
Outline: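 MT-4 cells at 6 × 10^5 cells/ml, in triplicate wells, infected with HIV-1 IIIB or mock-infected. Compounds added from 10× stocks at the start of infection. MTT viability read on day 5. SI = CC50 (mock-infected cells) / EC50 (IIIB). Median of two or three parallel assays.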

[3] = test system: Human immunodeficiency virus 2; assay: Antiviral activity against HIV2 ROD infected in human MT4 cells assessed as inhibition of viral cytopathicity after 5 days by MTT assay; type: functional, organism-based; conditions: Human immunodeficiency virus 2, ISOLATE ROD, MT4, 120 h
Outline: (§1)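 HIV-infected MT-4 cells were compared with mock-infected wells in triplicate. Exponentially growing cells were pelleted for 5 min at 1000 rpm and resuspended at 6 × 10^5 cells/ml. Compound was added at the start of infection from stocks at 10× final concentration. Viability was read by MTT five days post-infection. EC50 is the concentration giving 50% protection against virus-induced cytotoxicity, taken as the median of two or three parallel assays.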

[4] = Cytotoxicity against human MT4 cells assessed as cell viability after 5 days by MTT assay; type: cell-based
Outline: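 Mock-infected MT-4 cells, from exponentially growing cultures pelleted and resuspended at 6 × 10^5 cells/ml, were run in triplicate wells alongside the infected series. Compound was added from 10× stocks at the start of the experiment. Viability was read by MTT after five days. CC50 is the concentration that lowers viability by 50%, taken as the median of two or three parallel assays.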

[5] = test system: Human immunodeficiency virus 1; assay: Antiviral activity against HIV1 RES056 harboring reverse transcriptase K103N/Y181C mutant infected in human MT4 cells assessed as inhibition of viral cytopathicity after 5 days by MTT assay; type: functional, organism-based; conditions: Human immunodeficiency virus 1, RES056, MT4, 120 h
Outline: (§2)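 MT-4 cells pelleted 5 min at 1000 rpm, resuspended at 6 × 10^5 cells/ml and plated. Compounds added from 10× stocks at the start, in triplicate wells, to HIV-infected and mock-infected cells in parallel. Viability read by MTT 5 days after infection. EC50 is 50% protection from virus-induced cytotoxicity. CC50 is 50% loss of viability in mock-infected cells. SI = CC50/EC50. Median of two or three parallel assays.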

[6] = test system: Human immunodeficiency virus 1; assay: Antiviral activity against wild-type HIV1 3B infected in human MT4 cells assessed as inhibition of viral cytopathicity after 5 days by MTT assay; type: functional, organism-based; conditions: Human immunodeficiency virus 1, 3B, MT4, 120 h; outline: as §1
[7] = Selectivity index, ratio of CC50 for human MT4 cells to EC50 for HIV1 RES056 harboring reverse transcriptase K103N/Y181C mutant infected in human MT4 cells; type: toxicity, cell-based; conditions: read-out: Ratio CC50/EC50; outline: as §2

Structure (SMILES) | Ratio EC50 [1] | selectivity ratio [2] | pEC50 [3] | CC50 at 120 h [4] | pEC50 [5] | pEC50 [6] | selectivity ratio [7]
CC(=O)c1ccc(CN2CCC(Nc3cc(Oc4c(C)cc(C#N)cc4C)ccc3[N+](=O)[O-])CC2)cc1 | >1630 | > 1630 | < 3.60 | > 251 µM | < 3.60 | 6.82 | 
CC(=O)Nc1ccc(Oc2c(C)cc(C#N)cc2C)cc1NC1CCN(Cc2ccc(S(N)(=O)=O)cc2)CC1 |  |  | < 3.64 | > 228 µM |  | < 3.64 | 
Cc1cc(C)c(Oc2ccc([N+](=O)[O-])c(NC3CCN(Cc4ccc(C(N)=O)cc4)CC3)c2)c(C)c1 | >457 | 457 | < 4.57 | 27 µM | < 4.57 | 7.23 | < 1
COC(=O)c1ccc(CN2CCC(Nc3cc(Oc4c(C)cc(C#N)cc4C)ccc3[N+](=O)[O-])CC2)cc1 | >1208 | ≥ 1210 | < 3.80 | ≥ 160 µM | < 3.80 | 6.89 | 
Cc1cc(C)c(Oc2ccc([N+](=O)[O-])c(NC3CCN(Cc4ccc(CO)cc4)CC3)c2)c(C)c1 | >255 | 255 | < 4.60 | 25 µM | < 4.60 | 7.02 | < 1
Cc1cc(C#N)cc(C)c1Oc1ccc(N)c(NC2CCN(Cc3ccc(S(N)(=O)=O)cc3)CC2)c1.Cl | 114 | 505 | < 4.66 | 22 µM | 5.32 | 7.37 | 4.4
COC(=O)c1ccc(CN2CCC(Nc3cc(Oc4c(C)cc(C)cc4C)ccc3[N+](=O)[O-])CC2)cc1 | >246 | > 246 | < 3.61 | > 248 µM | < 3.61 | 6.00 | 
Cc1cc(C)c(Oc2ccc([N+](=O)[O-])c(NC3CCN(Cc4ccncc4)CC3)c2)c(C)c1 | >258 | 258 | < 4.68 | 21 µM | < 4.68 | 7.09 | < 1
Cc1cc(C#N)cc(C)c1Oc1ccc([N+](=O)[O-])c(NC2CCN(Cc3ccc(C(N)=O)cc3)CC2)c1 | >430 | 430 | < 4.57 | 27 µM | < 4.57 | 7.21 | < 1
CC(=O)c1ccc(CN2CCC(Nc3cc(Oc4c(C)cc(C)cc4C)ccc3[N+](=O)[O-])CC2)cc1 | >1312 | 1310 | < 3.86 | 138 µM | < 3.86 | 6.96 | < 1
Cc1cc(C#N)cc(C)c1Oc1ccc([N+](=O)[O-])c(NC2CCN(Cc3ccccc3)CC2)c1 | >4.4 | 4.4 | < 5.55 | 2.8 µM | < 5.55 | 6.20 | < 1
Cc1cn([C@H]2C[C@H](N=[N+]=[N-])[C@@H](CO)O2)c(=O)[nH]c1=O [ZIDOVUDINE] |  | > 13100 | 8.24 | > 94 µM | 8.13 | 8.14 | > 12600
Cc1cc(C#N)cc(C)c1Oc1ccc([N+](=O)[O-])c(NC2CCN(Cc3ccc(C(=O)O)cc3)CC2)c1 | >159 | 159 | < 4.52 | 30 µM | < 4.52 | 6.72 | < 1
Cc1cc(C)c(Oc2ccc([N+](=O)[O-])c(NC3CCN(Cc4ccc(S(C)(=O)=O)cc4)CC3)c2)c(C)c1 | >5895 | 5900 | < 3.80 | 158 µM | < 3.80 | 7.57 | < 1
Cc1cc(C#N)cc(C)c1Oc1ccc([N+](=O)[O-])c(NC2CCN(Cc3ccc([N+](=O)[O-])cc3)CC2)c1 | >269 | 269 | < 3.74 | 182 µM | < 3.74 | 6.17 | < 1
Cc1cc(C)c(Oc2ccc([N+](=O)[O-])c(NC3CCN(Cc4ccc(S(N)(=O)=O)cc4)CC3)c2)c(C)c1 | >615 | 615 | < 4.66 | 22 µM | < 4.66 | 7.44 | < 1
O=c1[nH]cnc2c1ncn2[C@H]1CC[C@@H](CO)O1 [DIDANOSINE] |  | > 11 | 4.74 | > 212 µM |  | 4.72 | > 12
Cc1cc(C)c(Oc2ccc([N+](=O)[O-])c(NC3CCN(Cc4ccc(C(=O)O)cc4)CC3)c2)c(C)c1 | >161 | 161 | < 4.46 | 35 µM | < 4.46 | 6.66 | < 1
Cc1cc(C#N)cc(C)c1Oc1ccc([N+](=O)[O-])c(NC2CCN(Cc3ccncc3)CC2)c1 | >336 | 336 | < 4.72 | 19 µM | < 4.72 | 7.25 | < 1
Cc1cc(C#N)cc(C)c1Oc1ccc([N+](=O)[O-])c(NC2CCN(Cc3ccc(S(N)(=O)=O)cc3)CC2)c1 | >782 | 782 | < 4.64 | 23 µM | < 4.64 | 7.54 | < 1
CC(C)Nc1cccnc1N1CCN(C(=O)c2cc3cc(NS(C)(=O)=O)ccc3[nH]2)CC1 [DELAVIRDINE] | >277 | > 277 |  | > 36 µM | < 4.44 |  | 
Cc1cc(C)c(Oc2ccc([N+](=O)[O-])c(NC3CCN(Cc4ccc([N+](=O)[O-])cc4)CC3)c2)c(C)c1 | >70 | 70 | < 3.83 | 147 µM | < 3.83 | 5.68 | < 1
O=C1Nc2ccc(Cl)cc2[C@@](C#CC2CC2)(C(F)(F)F)O1 [EFAVIRENZ] | 70 | > 855 |  | > 6.3 µM |  | 8.13 | > 12
